{"source": "ChEMBL document CHEMBL1137180", "about": "“Synthesis and structure-activity relationship of a novel sulfone series of TNF-alpha converting enzyme inhibitors” (Bioorg Med Chem Lett, 2004)", "key": {"[1]": {"target": "Disintegrin and metalloproteinase domain-containing protein 17 (Sus scrofa, UniProt O77636)", "sequence (O77636 whole entry, the tested form may be a part)": "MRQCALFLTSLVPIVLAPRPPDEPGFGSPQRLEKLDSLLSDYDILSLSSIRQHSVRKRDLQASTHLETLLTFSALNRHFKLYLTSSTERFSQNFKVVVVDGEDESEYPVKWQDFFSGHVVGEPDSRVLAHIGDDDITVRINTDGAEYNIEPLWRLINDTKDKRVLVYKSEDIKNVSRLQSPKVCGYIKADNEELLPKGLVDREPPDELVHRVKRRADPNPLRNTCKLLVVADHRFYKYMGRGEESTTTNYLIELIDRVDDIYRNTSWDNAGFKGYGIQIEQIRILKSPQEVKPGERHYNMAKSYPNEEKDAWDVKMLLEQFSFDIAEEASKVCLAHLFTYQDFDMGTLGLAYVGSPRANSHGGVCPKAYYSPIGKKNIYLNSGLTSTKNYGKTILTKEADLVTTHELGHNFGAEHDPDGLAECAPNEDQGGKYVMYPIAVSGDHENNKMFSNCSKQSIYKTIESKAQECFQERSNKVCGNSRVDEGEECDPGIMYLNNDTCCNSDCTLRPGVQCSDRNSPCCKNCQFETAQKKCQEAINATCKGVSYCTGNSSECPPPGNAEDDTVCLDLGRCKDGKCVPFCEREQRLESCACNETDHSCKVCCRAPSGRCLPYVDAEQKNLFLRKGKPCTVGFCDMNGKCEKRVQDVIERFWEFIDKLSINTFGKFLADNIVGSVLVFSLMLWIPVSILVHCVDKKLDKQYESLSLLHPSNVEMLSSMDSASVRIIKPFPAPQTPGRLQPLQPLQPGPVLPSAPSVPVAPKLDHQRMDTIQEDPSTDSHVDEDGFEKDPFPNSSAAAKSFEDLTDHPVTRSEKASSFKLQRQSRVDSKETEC", "assay": "Inhibition of porcine Tumor necrosis factor- alpha converting enzyme (TACE, ADAM17)"}, "[2]": {"target": "72 kDa type IV collagenase (Homo sapiens, UniProt P08253)", "sequence (P08253 whole entry)": "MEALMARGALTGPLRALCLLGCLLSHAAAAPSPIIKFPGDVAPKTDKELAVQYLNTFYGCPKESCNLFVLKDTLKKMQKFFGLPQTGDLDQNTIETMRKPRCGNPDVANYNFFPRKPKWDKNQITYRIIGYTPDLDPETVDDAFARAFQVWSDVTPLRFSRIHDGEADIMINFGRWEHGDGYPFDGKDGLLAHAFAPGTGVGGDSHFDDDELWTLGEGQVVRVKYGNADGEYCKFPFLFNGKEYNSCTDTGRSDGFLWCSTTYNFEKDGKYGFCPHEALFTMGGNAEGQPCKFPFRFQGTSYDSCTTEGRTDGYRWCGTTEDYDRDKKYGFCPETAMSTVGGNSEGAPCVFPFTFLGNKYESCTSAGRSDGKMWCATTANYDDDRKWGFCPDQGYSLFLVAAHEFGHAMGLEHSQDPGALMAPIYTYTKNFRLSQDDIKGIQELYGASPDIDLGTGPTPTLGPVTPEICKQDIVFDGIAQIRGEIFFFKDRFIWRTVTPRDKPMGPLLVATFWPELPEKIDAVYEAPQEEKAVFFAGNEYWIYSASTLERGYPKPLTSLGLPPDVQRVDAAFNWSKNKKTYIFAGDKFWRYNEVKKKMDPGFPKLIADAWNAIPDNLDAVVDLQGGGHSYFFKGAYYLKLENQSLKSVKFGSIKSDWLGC", "assay": "inhibition of Matrix metalloprotease-2 (MMP-2)", "in_short": "(§1)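 Inhibition is reported as Ki (nM) against each isolated MMP. Each value comes from a single determination, with no replicates.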"}, "[3]": {"target": "Collagenase 3 (Homo sapiens, UniProt P45452)", "assay": "Inhibition of Matrix metalloprotease-13 (MMP-13)", "in_short": "as §1"}, "[4]": {"test_system": "Caco-2", "assay": "Permeability action in Caco-2 cells", "assay_type": "functional, Homo sapiens"}, "[5]": {"target": "T1, Interstitial collagenase (Homo sapiens, UniProt P03956)", "T1 sequence (P03956 whole entry)": "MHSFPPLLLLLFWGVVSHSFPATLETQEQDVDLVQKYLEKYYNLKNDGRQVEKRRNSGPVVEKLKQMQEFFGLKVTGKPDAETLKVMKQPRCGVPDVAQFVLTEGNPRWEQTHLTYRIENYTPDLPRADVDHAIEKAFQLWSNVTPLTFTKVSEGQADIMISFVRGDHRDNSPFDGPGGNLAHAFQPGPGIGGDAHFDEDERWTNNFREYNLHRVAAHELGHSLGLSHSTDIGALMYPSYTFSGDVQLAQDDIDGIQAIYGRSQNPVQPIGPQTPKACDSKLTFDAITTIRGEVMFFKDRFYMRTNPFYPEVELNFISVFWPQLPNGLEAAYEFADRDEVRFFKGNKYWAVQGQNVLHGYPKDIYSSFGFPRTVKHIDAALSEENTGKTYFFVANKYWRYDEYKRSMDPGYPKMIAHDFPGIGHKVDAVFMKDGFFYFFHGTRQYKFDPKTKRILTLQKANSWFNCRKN", "assay": "Inhibition of Matrix metalloprotease-1 (MMP-1)", "in_short": "as §1"}, "[6]": {"target": "Disintegrin and metalloproteinase domain-containing protein 17 (Homo sapiens, UniProt P78536)", "sequence (P78536 whole entry, the tested form may be a part)": "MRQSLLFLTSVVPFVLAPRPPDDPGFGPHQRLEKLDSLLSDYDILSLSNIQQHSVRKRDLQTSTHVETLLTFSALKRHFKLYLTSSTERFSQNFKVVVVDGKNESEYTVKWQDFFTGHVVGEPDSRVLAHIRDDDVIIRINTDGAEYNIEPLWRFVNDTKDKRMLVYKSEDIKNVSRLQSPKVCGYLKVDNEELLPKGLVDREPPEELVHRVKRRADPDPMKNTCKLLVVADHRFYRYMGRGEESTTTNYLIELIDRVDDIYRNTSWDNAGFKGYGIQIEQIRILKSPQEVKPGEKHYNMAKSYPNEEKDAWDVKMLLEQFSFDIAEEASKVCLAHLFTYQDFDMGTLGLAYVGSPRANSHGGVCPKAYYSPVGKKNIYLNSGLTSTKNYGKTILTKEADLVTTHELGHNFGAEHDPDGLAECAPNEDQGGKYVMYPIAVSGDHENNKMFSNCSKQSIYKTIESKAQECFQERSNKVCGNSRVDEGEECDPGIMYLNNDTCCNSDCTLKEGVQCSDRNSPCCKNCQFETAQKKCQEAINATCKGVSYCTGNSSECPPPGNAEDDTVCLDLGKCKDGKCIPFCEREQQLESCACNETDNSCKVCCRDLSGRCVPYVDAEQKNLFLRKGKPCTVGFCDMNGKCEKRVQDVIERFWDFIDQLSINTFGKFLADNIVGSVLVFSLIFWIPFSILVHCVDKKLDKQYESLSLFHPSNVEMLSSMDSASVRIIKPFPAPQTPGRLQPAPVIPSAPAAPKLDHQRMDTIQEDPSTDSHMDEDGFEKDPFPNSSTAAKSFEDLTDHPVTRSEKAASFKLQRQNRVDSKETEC", "assay": "Effect on TNF-Alpha release in LPS-stimulated human whole blood assay", "assay_type": "functional, tissue-based"}, "[7]": {"target": "Matrix metalloproteinase-9 (Homo sapiens, UniProt P14780)", "sequence (P14780 whole entry)": "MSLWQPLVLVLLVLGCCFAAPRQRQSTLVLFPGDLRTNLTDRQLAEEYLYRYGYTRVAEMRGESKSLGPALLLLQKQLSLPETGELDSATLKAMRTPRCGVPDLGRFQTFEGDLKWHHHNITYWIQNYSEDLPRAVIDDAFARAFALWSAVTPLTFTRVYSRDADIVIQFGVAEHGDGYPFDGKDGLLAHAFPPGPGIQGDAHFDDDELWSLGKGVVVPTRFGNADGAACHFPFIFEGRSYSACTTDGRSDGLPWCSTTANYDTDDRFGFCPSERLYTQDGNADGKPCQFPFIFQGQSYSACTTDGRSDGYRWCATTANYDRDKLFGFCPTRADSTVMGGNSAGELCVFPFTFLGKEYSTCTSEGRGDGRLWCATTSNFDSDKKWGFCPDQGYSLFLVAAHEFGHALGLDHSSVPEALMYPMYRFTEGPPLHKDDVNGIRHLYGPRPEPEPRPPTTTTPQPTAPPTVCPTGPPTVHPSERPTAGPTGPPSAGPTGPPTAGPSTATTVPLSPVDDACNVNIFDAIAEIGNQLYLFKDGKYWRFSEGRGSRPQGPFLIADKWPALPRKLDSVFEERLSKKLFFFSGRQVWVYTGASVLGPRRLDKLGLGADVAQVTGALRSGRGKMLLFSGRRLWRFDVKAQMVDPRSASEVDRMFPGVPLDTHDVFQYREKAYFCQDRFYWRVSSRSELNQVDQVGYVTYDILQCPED", "assay": "Inhibition of Matrix metalloprotease-9 (MMP-9)", "in_short": "as §1"}, "[8]": {"test_system": "Mus musculus", "assay": "Compound was tested for anti TNF-alpha activity using LPS mouse model at 10 mg/kg p.o.", "assay_type": "functional", "conditions": "route oral"}, "[9]": {"test_system": "Caco-2", "assay": "Permeability action in Caco-2 cell", "assay_type": "functional, Homo sapiens"}}}
{"molecule": "CCCCN1CCC(C(=O)NO)C(CS(=O)(=O)c2ccc(OCc3cc(C)nc4ccccc34)cc2)C1", "note": "(stereo unspecified)", "values": [{"measurement": "IC50", "setting": "[1]", "result": "< 1", "unit": "nM"}, {"measurement": "Ki", "setting": "[2]", "result": "> 3300", "unit": "nM"}, {"measurement": "Ki", "setting": "[3]", "result": "> 5000", "unit": "nM"}, {"measurement": "Caco-2 Papp", "setting": "[4]", "result": 1.6, "unit": "×10⁻⁶ cm/s"}, {"measurement": "Ki", "setting": "[5]", "result": "> 4900", "unit": "nM"}, {"measurement": "IC50", "setting": "[6]", "result": 900, "unit": "nM"}, {"measurement": "Ki", "setting": "[7]", "result": "> 2100", "unit": "nM"}, {"measurement": "inhibition in vivo at 10 mg/kg", "setting": "[8]", "result": 35, "unit": "%"}]}
{"molecule": "Cc1cc(COc2ccc(S(=O)(=O)CC3NCCC3C(=O)NO)cc2)c2ccccc2n1", "note": "(stereo unspecified)", "values": [{"measurement": "IC50", "setting": "[1]", "result": "< 1", "unit": "nM"}, {"measurement": "Ki", "setting": "[2]", "result": "> 3300", "unit": "nM"}, {"measurement": "Ki", "setting": "[3]", "result": 955, "unit": "nM"}, {"measurement": "Caco-2 Papp", "setting": "[4]", "result": 0.1, "unit": "×10⁻⁶ cm/s"}, {"measurement": "Ki", "setting": "[5]", "result": "> 4900", "unit": "nM"}, {"measurement": "IC50", "setting": "[6]", "result": 83, "unit": "nM"}, {"measurement": "Ki", "setting": "[7]", "result": "> 2100", "unit": "nM"}, {"measurement": "inhibition in vivo at 10 mg/kg", "setting": "[8]", "result": 20, "unit": "%"}]}
{"molecule": "C=CCN1CCC(C(=O)NO)C(CS(=O)(=O)c2ccc(OCc3cc(C)nc4ccccc34)cc2)C1", "note": "(stereo unspecified)", "values": [{"measurement": "IC50", "setting": "[1]", "result": 1.8, "unit": "nM"}, {"measurement": "Ki", "setting": "[2]", "result": "> 3300", "unit": "nM"}, {"measurement": "Ki", "setting": "[3]", "result": 503, "unit": "nM"}, {"measurement": "Caco-2 Papp", "setting": "[4]", "result": 0.97, "unit": "×10⁻⁶ cm/s"}, {"measurement": "Ki", "setting": "[5]", "result": "> 4900", "unit": "nM"}, {"measurement": "IC50", "setting": "[6]", "result": 160, "unit": "nM"}, {"measurement": "Ki", "setting": "[7]", "result": "> 2100", "unit": "nM"}, {"measurement": "inhibition in vivo at 10 mg/kg", "setting": "[8]", "result": 25, "unit": "%"}]}
{"molecule": "Cc1cc(COc2ccc(S(=O)(=O)CC3C(C(=O)NO)CCN3C)cc2)c2ccccc2n1", "note": "(stereo unspecified)", "values": [{"measurement": "IC50", "setting": "[1]", "result": "< 1", "unit": "nM"}, {"measurement": "Ki", "setting": "[2]", "result": "> 3300", "unit": "nM"}, {"measurement": "Ki", "setting": "[3]", "result": 1710, "unit": "nM"}, {"measurement": "Caco-2 Papp", "setting": "[4]", "result": 1, "unit": "×10⁻⁶ cm/s"}, {"measurement": "Ki", "setting": "[5]", "result": "> 4900", "unit": "nM"}, {"measurement": "IC50", "setting": "[6]", "result": 180, "unit": "nM"}, {"measurement": "Ki", "setting": "[7]", "result": "> 2100", "unit": "nM"}, {"measurement": "ED50", "setting": "[8]", "result": 2.5, "unit": "mg/kg"}, {"measurement": "inhibition in vivo at 10 mg/kg", "setting": "[8]", "result": 50, "unit": "%"}]}
{"molecule": "C#CN1CCC(C(=O)NO)C(CS(=O)(=O)c2ccc(OCc3cc(C)nc4ccccc34)cc2)C1", "note": "(stereo unspecified)", "values": [{"measurement": "IC50", "setting": "[1]", "result": 1, "unit": "nM"}, {"measurement": "Ki", "setting": "[2]", "result": "> 3300", "unit": "nM"}, {"measurement": "Ki", "setting": "[3]", "result": 377, "unit": "nM"}, {"measurement": "Caco-2 Papp", "setting": "[4]", "result": 1.3, "unit": "×10⁻⁶ cm/s"}, {"measurement": "Ki", "setting": "[5]", "result": "> 4900", "unit": "nM"}, {"measurement": "IC50", "setting": "[6]", "result": 180, "unit": "nM"}, {"measurement": "Ki", "setting": "[7]", "result": "> 2100", "unit": "nM"}, {"measurement": "inhibition in vivo at 10 mg/kg", "setting": "[8]", "result": 24, "unit": "%"}]}
{"molecule": "Cc1cc(COc2ccc(S(=O)(=O)CC3CNCCC3C(=O)NO)cc2)c2ccccc2n1", "note": "(stereo unspecified)", "values": [{"measurement": "IC50", "setting": "[1]", "result": 1, "unit": "nM"}, {"measurement": "Caco-2 Papp", "setting": "[9]", "result": 0.1, "unit": "×10⁻⁶ cm/s"}, {"measurement": "Ki", "setting": "[2]", "result": "> 3300", "unit": "nM"}, {"measurement": "Ki", "setting": "[3]", "result": "> 5000", "unit": "nM"}, {"measurement": "Ki", "setting": "[5]", "result": "> 4900", "unit": "nM"}, {"measurement": "IC50", "setting": "[6]", "result": 250, "unit": "nM"}, {"measurement": "Ki", "setting": "[7]", "result": "> 2100", "unit": "nM"}]}
{"molecule": "CCC(C)N1CCC(C(=O)NO)C(CS(=O)(=O)c2ccc(OCc3cc(C)nc4ccccc34)cc2)C1", "note": "(stereo unspecified)", "values": [{"measurement": "IC50", "setting": "[1]", "result": "< 1", "unit": "nM"}, {"measurement": "Ki", "setting": "[2]", "result": "> 3300", "unit": "nM"}, {"measurement": "Ki", "setting": "[3]", "result": "> 5000", "unit": "nM"}, {"measurement": "Caco-2 Papp", "setting": "[4]", "result": 1.8, "unit": "×10⁻⁶ cm/s"}, {"measurement": "Ki", "setting": "[5]", "result": "> 4900", "unit": "nM"}, {"measurement": "IC50", "setting": "[6]", "result": 1070, "unit": "nM"}, {"measurement": "Ki", "setting": "[7]", "result": "> 2100", "unit": "nM"}, {"measurement": "inhibition in vivo at 10 mg/kg", "setting": "[8]", "result": 33, "unit": "%"}]}
